Unmarked numbers belong to inactive results. Calls of active or inactive are those of the source.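 Rule for the calls: active = inhibition above 10%; inactive = the rest.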
These compounds were tested against Hexokinase-4 (Homo sapiens) (UniProt P35557) (assay: human glucokinase inhibition, counter-screen for TbHK1 inhibitor project, biochemical, recombinant hGlck (AID 492951)). Settings: G6PDH-coupled NADH absorbance 340 nm, at 10 µM; active compounds read high.
Summary of the method: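 Material: Recombinant human glucokinase, G6PDH-coupled | Medium: TEA buffer pH 7.9 with 3.3 mM MgCl2, 0.75 mM NAD+ | Also added: 20 mM glucose as reaction starter, plus 1 mM ATP | Compound dosing: One dose, 10 µM final | Schedule: 10 min preincubation at room temperature | Measured by: A340 of NADH | Repeats: Three replicates per compound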

Sequence of Hexokinase-4 (Homo sapiens) (P35557 whole entry, looked up): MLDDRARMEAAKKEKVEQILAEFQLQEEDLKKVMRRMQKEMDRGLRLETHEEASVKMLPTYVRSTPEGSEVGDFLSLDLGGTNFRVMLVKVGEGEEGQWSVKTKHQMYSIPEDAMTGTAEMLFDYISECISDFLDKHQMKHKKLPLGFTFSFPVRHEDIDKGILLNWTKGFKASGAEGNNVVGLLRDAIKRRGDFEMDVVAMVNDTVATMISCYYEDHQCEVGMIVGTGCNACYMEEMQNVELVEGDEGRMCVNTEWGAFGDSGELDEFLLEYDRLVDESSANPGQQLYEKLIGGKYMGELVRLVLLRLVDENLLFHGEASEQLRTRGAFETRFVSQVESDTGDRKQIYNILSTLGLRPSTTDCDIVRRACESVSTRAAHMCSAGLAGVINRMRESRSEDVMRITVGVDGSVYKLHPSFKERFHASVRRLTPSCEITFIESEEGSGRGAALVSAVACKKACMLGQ

SMILES | inhibition | outcome
COc1ccc(C(=O)Nc2cc(Cl)ccc2-c2noc(=O)[nH]2)cc1 | 30.1% (active) | –
N#Cc1ccc2c(=O)n(-c3ccccc3)sc2c1 | 54% (active) | –
O=C(Cn1sc2ccccc2c1=O)Nc1ccc(F)cc1 | 1.7% | –
O=C(Nc1ccccc1)c1cc(F)ccc1S | 3.6% | –
O=c1c2ccccc2sn1-c1ccc(Cl)cc1 | 35.6% (active) | –
O=C1c2ccccc2S(=O)N1c1ccc(Cl)cc1 (stereo not drawn) | 37.2% (active) | –
O=c1c2cc([N+](=O)[O-])ccc2sn1-c1ccccc1 | 11.4% (active) | –
COC(=O)c1ccc(Cl)cc1NC(=O)c1ccccc1OC | – | inactive
CC(C)(C)c1ccc(C(=O)Nc2cc(Cl)ccc2-c2nn[nH]n2)cc1 | 28.4% (active) | –
CCc1ccc(C(=O)Nc2cc(Cl)ccc2C(=O)OC)cc1 | 14.5% (active) | –
COc1ccc(C(=O)Nc2cc(Cl)ccc2S(N)(=O)=O)cc1 | 11.1% (active) | –
O=c1c2ccc([N+](=O)[O-])cc2sn1-c1ccccc1 | 1.5% | –
CCc1ccc(C(=O)Nc2cc(Cl)ccc2C(=O)O)cc1 | – | inactive
O=C(CCn1sc2ccccc2c1=O)Nc1ccccc1 | – | inactive
O=C(Nc1cc(Cl)ccc1C(=O)O)c1ccc(Cl)cc1 | – | inactive
O=c1c2ccccc2sn1-c1cccc(Cl)c1 | 34.9% (active) | –
COc1ccc(C(=O)O)c(NC(=O)c2ccc(Cl)cc2)c1 | 15.8% (active) | –
CN(C)c1ccc(NC(=O)Cn2sc3ccccc3c2=O)cc1 | 14.1% (active) | –
Cc1ccccc1NC(=O)Cn1sc2ccccc2c1=O | – | inactive

SMILES | inhibition | outcome
O=C(Nc1cc(Cl)ccc1C(=O)O)c1ccccc1 | – | inactive
CCCCCCC(=O)Nc1cc(Cl)ccc1C(=O)O | – | inactive
O=C(Cn1sc2ccccc2c1=O)Nc1cccc(Br)c1 | 22.2% (active) | –
Cn1c2ccccc2c(=O)n1-c1ccccc1 | – | inactive
CCC(C)(C)c1ccc(C(=O)Nc2cc(Cl)ccc2C(=O)O)cc1 | 26% (active) | –
CC(C)(C)c1ccc(C(=O)Nc2cc(Cl)ccc2C(=O)O)cc1 | – | inactive
O=C(Cn1sc2ccccc2c1=O)N1CCCCC1 | – | inactive
COc1ccc(C(=O)NC(C(=O)O)c2ccccc2)cc1 (stereo not drawn) | – | inactive
CN(C)S(=O)(=O)c1cccc(-n2sc3ccccc3c2=O)c1 | 22.1% (active) | –
CC(C)(C)c1ccc(C(=O)Nc2cc(Cl)c(Br)cc2C(=O)O)cc1 | 11.9% (active) | –
Cc1ccc(C(=O)Nc2cc(Cl)ccc2C(=O)O)cc1C | – | inactive
Cc1ccccc1N1Cc2ccccc2C1=O | – | inactive
Cc1cccc(C(=O)Nc2cc(Cl)ccc2C(=O)O)c1 | – | inactive
N#Cc1ccc(NC(=O)Cn2sc3ccccc3c2=O)cc1 | – | inactive
O=c1c2cc(C(F)(F)F)ccc2sn1-c1ccccc1 | 45.7% (active) | –
O=C(Cn1sc2ccccc2c1=O)Nc1ccccc1C(F)(F)F | 11.1% (active) | –
O=c1s[nH]c2ccccc12 | 48.8% (active) | –
COc1ccc(C(=O)Nc2cc(OC)ccc2C(=O)O)cc1 | 6.9% | –
COc1ccc2sn(-c3ccccc3)c(=O)c2c1 | 13.6% (active) | –

From PubChem BioAssay AID492951 (Molecular Libraries Program, Specialized Chemistry Center, …, 2010)
